According to ChEMBL document CHEMBL4814044, “Design and synthesis, biological evaluation of bis-(1,2,3- and 1,2,4)-triazole derivatives as potential antimicrobial and antifungal agents” (2021):
Values belong to the compound of their own block, whether it stands above or below them. Activity calls are given as the source filed them. No cut-off for these calls is given here.

Assays:
Assay type in all cases: functional
[1] = Antioxidant activity assessed as DPPH radical scavenging activity
[2] = test system: Saccharomyces cerevisiae; assay: Antifungal activity against Saccharomyces cerevisiae MTCC 1344 assessed as zone of inhibition at 15.9 uM incubated for 2 days by cross streak plate method; details: MTCC 1344, 48 h, time 2 day, read-out: IZ
In short: (§1)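 Fungal strain (A. niger MTCC 404 or S. cerevisiae MTCC 1344) was incubated with the compound for 2 days at 37 °C. Growth inhibition was then assessed by the cross streak plate method.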

[3] = test system: Saccharomyces cerevisiae; assay: Antifungal activity against Saccharomyces cerevisiae MTCC 1344 assessed as zone of inhibition at 31.8 uM incubated for 2 days by cross streak plate method; details: MTCC 1344, 48 h, time 2 day, read-out: IZ; in short: as §1
[4] = test system: Saccharomyces cerevisiae; assay: Antifungal activity against Saccharomyces cerevisiae MTCC 1344 assessed as zone of inhibition at 23.9 uM incubated for 2 days by cross streak plate method; details: MTCC 1344, 48 h, time 2 day, read-out: IZ; in short: as §1
[5] = test system: Escherichia coli; assay: Antibacterial activity against Escherichia coli MTCC 443 assessed as bacterial growth inhibition by microdilution method
In short: (§2)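 Broth microdilution against Gram-positive and Gram-negative strains. The endpoint is the minimal inhibitory concentration, in µg/ml.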

[6] = test system: Aspergillus niger; assay: Antifungal activity against Aspergillus niger MTCC 404 assessed as zone of inhibition at 23.9 uM incubated for 2 days by cross streak plate method; details: MTCC 404, 48 h, time 2 day, read-out: IZ; in short: as §1
[7] = test system: Pseudomonas aeruginosa; assay: Antibacterial activity against Pseudomonas aeruginosa MTCC 424 assessed as bacterial growth inhibition by microdilution method; in short: as §2
[8] = test system: Aspergillus niger; assay: Antifungal activity against Aspergillus niger MTCC 404 assessed as zone of inhibition at 15.9 uM incubated for 2 days by cross streak plate method; details: MTCC 404, 48 h, time 2 day, read-out: IZ; in short: as §1
[9] = test system: Staphylococcus aureus; assay: Antibacterial activity against Staphylococcus aureus MTCC 96 assessed as bacterial growth inhibition by microdilution method; in short: as §2
[10] = test system: Aspergillus niger; assay: Antifungal activity against Aspergillus niger MTCC 404 assessed as zone of inhibition at 31.8 uM incubated for 2 days by cross streak plate method; details: MTCC 404, 48 h, time 2 day, read-out: IZ; in short: as §1
[11] = test system: Bacillus subtilis; assay: Antibacterial activity against Bacillus subtilis MTCC 441 assessed as bacterial growth inhibition by microdilution method; in short: as §2
[12] = test system: Aspergillus niger; assay: Antifungal activity against Aspergillus niger MTCC 404 assessed as zone of inhibition at 16.8 uM incubated for 2 days by cross streak plate method; details: MTCC 404, 48 h, time 2 day, read-out: IZ; in short: as §1
[13] = test system: Saccharomyces cerevisiae; assay: Antifungal activity against Saccharomyces cerevisiae MTCC 1344 assessed as zone of inhibition at 16.8 uM incubated for 2 days by cross streak plate method; details: MTCC 1344, 48 h, time 2 day, read-out: IZ; in short: as §1
[14] = test system: Saccharomyces cerevisiae; assay: Antifungal activity against Saccharomyces cerevisiae MTCC 1344 assessed as zone of inhibition at 25.2 uM incubated for 2 days by cross streak plate method; details: MTCC 1344, 48 h, time 2 day, read-out: IZ; in short: as §1
[15] = test system: Aspergillus niger; assay: Antifungal activity against Aspergillus niger MTCC 404 assessed as zone of inhibition at 33.7 uM incubated for 2 days by cross streak plate method; details: MTCC 404, 48 h, time 2 day, read-out: IZ; in short: as §1
[16] = test system: Saccharomyces cerevisiae; assay: Antifungal activity against Saccharomyces cerevisiae MTCC 1344 assessed as zone of inhibition at 33.7 uM incubated for 2 days by cross streak plate method; details: MTCC 1344, 48 h, time 2 day, read-out: IZ
In short: (§3)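 S. cerevisiae MTCC 1344 cultures were incubated for 2 days at 37 °C and then tested by the cross streak plate method.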

[17] = test system: Aspergillus niger; assay: Antifungal activity against Aspergillus niger MTCC 404 assessed as zone of inhibition at 25.2 uM incubated for 2 days by cross streak plate method; details: MTCC 404, 48 h, time 2 day, read-out: IZ; in short: as §1
[18] = test system: Aspergillus niger; assay: Antifungal activity against Aspergillus niger MTCC 404 assessed as zone of inhibition at 23.4 uM incubated for 2 days by cross streak plate method; details: MTCC 404, 48 h, time 2 day, read-out: IZ; in short: as §1
[19] = test system: Aspergillus niger; assay: Antifungal activity against Aspergillus niger MTCC 404 assessed as zone of inhibition at 31.2 uM incubated for 2 days by cross streak plate method; details: MTCC 404, 48 h, time 2 day, read-out: IZ; in short: as §1
[20] = test system: Saccharomyces cerevisiae; assay: Antifungal activity against Saccharomyces cerevisiae MTCC 1344 assessed as zone of inhibition at 23.4 uM incubated for 2 days by cross streak plate method; details: MTCC 1344, 48 h, time 2 day, read-out: IZ; in short: as §1
[21] = test system: Saccharomyces cerevisiae; assay: Antifungal activity against Saccharomyces cerevisiae MTCC 1344 assessed as zone of inhibition at 15.6 uM incubated for 2 days by cross streak plate method; details: MTCC 1344, 48 h, time 2 day, read-out: IZ; in short: as §1
[22] = test system: Saccharomyces cerevisiae; assay: Antifungal activity against Saccharomyces cerevisiae MTCC 1344 assessed as zone of inhibition at 31.2 uM incubated for 2 days by cross streak plate method; details: MTCC 1344, 48 h, time 2 day, read-out: IZ; in short: as §1
[23] = test system: Aspergillus niger; assay: Antifungal activity against Aspergillus niger MTCC 404 assessed as zone of inhibition at 15.6 uM incubated for 2 days by cross streak plate method; details: MTCC 404, 48 h, time 2 day, read-out: IZ; in short: as §1
[24] = test system: Aspergillus niger; assay: Antifungal activity against Aspergillus niger MTCC 404 assessed as zone of inhibition at 24 uM incubated for 2 days by cross streak plate method; details: MTCC 404, 48 h, time 2 day, read-out: IZ; in short: as §1
[25] = test system: Aspergillus niger; assay: Antifungal activity against Aspergillus niger MTCC 404 assessed as zone of inhibition at 16 uM incubated for 2 days by cross streak plate method; details: MTCC 404, 48 h, time 2 day, read-out: IZ; in short: as §1
[26] = test system: Aspergillus niger; assay: Antifungal activity against Aspergillus niger MTCC 404 assessed as zone of inhibition at 32.1 uM incubated for 2 days by cross streak plate method; details: MTCC 404, 48 h, time 2 day, read-out: IZ; in short: as §1
[27] = test system: Saccharomyces cerevisiae; assay: Antifungal activity against Saccharomyces cerevisiae MTCC 1344 assessed as zone of inhibition at 24 uM incubated for 2 days by cross streak plate method; details: MTCC 1344, 48 h, time 2 day, read-out: IZ; in short: as §1
[28] = test system: Saccharomyces cerevisiae; assay: Antifungal activity against Saccharomyces cerevisiae MTCC 1344 assessed as zone of inhibition at 32.1 uM incubated for 2 days by cross streak plate method; details: MTCC 1344, 48 h, time 2 day, read-out: IZ; in short: as §3
[29] = test system: Saccharomyces cerevisiae; assay: Antifungal activity against Saccharomyces cerevisiae MTCC 1344 assessed as zone of inhibition at 16 uM incubated for 2 days by cross streak plate method; details: MTCC 1344, 48 h, time 2 day, read-out: IZ; in short: as §1
[30] = test system: Saccharomyces cerevisiae; assay: Antifungal activity against Saccharomyces cerevisiae MTCC 1344 assessed as zone of inhibition at 29.7 uM incubated for 2 days by cross streak plate method; details: MTCC 1344, 48 h, time 2 day, read-out: IZ; in short: as §1
[31] = test system: Aspergillus niger; assay: Antifungal activity against Aspergillus niger MTCC 404 assessed as zone of inhibition at 29.7 uM incubated for 2 days by cross streak plate method; details: MTCC 404, 48 h, time 2 day, read-out: IZ; in short: as §1
[32] = test system: Saccharomyces cerevisiae; assay: Antifungal activity against Saccharomyces cerevisiae MTCC 1344 assessed as zone of inhibition at 14.8 uM incubated for 2 days by cross streak plate method; details: MTCC 1344, 48 h, time 2 day, read-out: IZ; in short: as §1
[33] = test system: Aspergillus niger; assay: Antifungal activity against Aspergillus niger MTCC 404 assessed as zone of inhibition at 14.8 uM incubated for 2 days by cross streak plate method; details: MTCC 404, 48 h, time 2 day, read-out: IZ; in short: as §1
[34] = test system: Aspergillus niger; assay: Antifungal activity against Aspergillus niger MTCC 404 assessed as zone of inhibition at 22.2 uM incubated for 2 days by cross streak plate method; details: MTCC 404, 48 h, time 2 day, read-out: IZ; in short: as §1
[35] = test system: Saccharomyces cerevisiae; assay: Antifungal activity against Saccharomyces cerevisiae MTCC 1344 assessed as zone of inhibition at 22.2 uM incubated for 2 days by cross streak plate method; details: MTCC 1344, 48 h, time 2 day, read-out: IZ; in short: as §1

MIC [5]: 8.5 µg/mL | MIC [7]: 8.2 µg/mL | MIC [9]: 8 µg/mL | MIC [11]: 4 µg/mL
SMILES: O=C(CSc1nnc(-c2ccccc2OCc2cn(-c3ccc(Cl)cc3)nn2)n1Cc1ccccc1)c1ccc(Cl)cc1
Activity [1]: inactive | zone of inhibition at 15.9 µM [2]: 2 mm | zone of inhibition at 31.8 µM [3]: 3 mm | zone of inhibition at 23.9 µM [4]: 2 mm | zone of inhibition at 23.9 µM [6]: 2 mm | zone of inhibition at 15.9 µM [8]: 2 mm | zone of inhibition at 31.8 µM [10]: 3 mm

MIC [5]: 10 µg/mL | MIC [7]: 9 µg/mL | MIC [9]: 9.7 µg/mL | MIC [11]: 5.2 µg/mL
SMILES: O=C(CSc1nnc(-c2ccccc2OCc2cn(-c3ccc(Cl)cc3)nn2)n1Cc1ccccc1)c1ccccc1
zone of inhibition at 16.8 µM [12]: 6 mm | Activity [1]: inactive | zone of inhibition at 16.8 µM [13]: 5.8 mm | zone of inhibition at 25.2 µM [14]: 5.7 mm | zone of inhibition at 33.7 µM [15]: 8.2 mm | zone of inhibition at 33.7 µM [16]: 7 mm | zone of inhibition at 25.2 µM [17]: 8 mm

MIC [5]: 10 µg/mL | MIC [7]: 7.5 µg/mL | MIC [9]: 7.9 µg/mL | MIC [11]: 5 µg/mL
SMILES: O=C(CSc1nnc(-c2ccccc2OCc2cn(-c3ccccc3)nn2)n1Cc1ccccc1)c1ccccc1
zone of inhibition at 16.8 µM [12]: 2 mm | Activity [1]: inactive | zone of inhibition at 16.8 µM [13]: 2 mm | zone of inhibition at 25.2 µM [14]: 3 mm | zone of inhibition at 33.7 µM [15]: 3 mm | zone of inhibition at 33.7 µM [16]: 3 mm | zone of inhibition at 25.2 µM [17]: 3 mm

MIC [5]: 4.5 µg/mL | MIC [7]: 8.8 µg/mL | MIC [9]: 3.9 µg/mL | MIC [11]: 4.2 µg/mL
SMILES: O=C(CSc1nnc(-c2ccccc2OCc2cn(-c3ccccc3)nn2)n1Cc1ccccc1)c1ccc(Br)cc1
Activity [1]: inactive | zone of inhibition at 23.4 µM [18]: 7.4 mm | zone of inhibition at 31.2 µM [19]: 7.6 mm | zone of inhibition at 23.4 µM [20]: 6.5 mm | zone of inhibition at 15.6 µM [21]: 6 mm | zone of inhibition at 31.2 µM [22]: 7 mm | zone of inhibition at 15.6 µM [23]: 5 mm

MIC [5]: > 40.8 µg/mL | MIC [7]: 7.5 µg/mL | MIC [9]: 8 µg/mL | MIC [11]: 4.1 µg/mL
SMILES: O=C(CSc1nnc(-c2ccccc2OCc2cn(-c3ccccc3)nn2)n1Cc1ccccc1)c1cccc(Cl)c1
Activity [1]: inactive | zone of inhibition at 15.9 µM [2]: 1.5 mm | zone of inhibition at 31.8 µM [3]: 3 mm | zone of inhibition at 23.9 µM [4]: 2 mm | zone of inhibition at 23.9 µM [6]: 2 mm | zone of inhibition at 15.9 µM [8]: 2 mm | zone of inhibition at 31.8 µM [10]: 3 mm

MIC [5]: 10 µg/mL | MIC [7]: 7.5 µg/mL | MIC [9]: 7.9 µg/mL | MIC [11]: 4.1 µg/mL
SMILES: O=C(CSc1nnc(-c2ccccc2OCc2cn(-c3ccccc3)nn2)n1-c1ccccc1)c1ccc(Br)cc1
Activity [1]: inactive | zone of inhibition at 24 µM [24]: 2 mm | zone of inhibition at 16 µM [25]: 1.5 mm | zone of inhibition at 32.1 µM [26]: 3 mm | zone of inhibition at 24 µM [27]: 2 mm | zone of inhibition at 32.1 µM [28]: 3 mm | zone of inhibition at 16 µM [29]: 2 mm

MIC [5]: 9 µg/mL | MIC [7]: 8.1 µg/mL | MIC [9]: 8.5 µg/mL | MIC [11]: 4.4 µg/mL
SMILES: O=C(CSc1nnc(-c2ccccc2OCc2cn(-c3ccc(Cl)cc3)nn2)n1Cc1ccccc1)c1ccc(Br)cc1
zone of inhibition at 29.7 µM [30]: 3 mm | Activity [1]: inactive | zone of inhibition at 29.7 µM [31]: 3 mm | zone of inhibition at 14.8 µM [32]: 1.5 mm | zone of inhibition at 14.8 µM [33]: 2 mm | zone of inhibition at 22.2 µM [34]: 2 mm | zone of inhibition at 22.2 µM [35]: 2 mm
